Active and inactive are the calls of the source.
Assays:
Rattus norvegicus [1] = experiment: Toxicity in Sprague-Dawley rat mononeuropathy pain model assessed as effect on contralateral paw pressure at 30 mg/kg, po after 45 mins by paw pressure test; type: organism-based; parameters: dose 30 mg/kg, route oral; conditions: in vivo, 0.75 h
Method in brief: (§1)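 Same sciatic-ligation rat model, 14 days after surgery. Threshold measured on the non-operated contralateral hind paw by analgesimeter at 32 g/s; first-struggle endpoint; 250 g cut-off; pretest rats outside 40–75 g rejected. Compound given po in 10 ml/kg; readings at 15, 30 and 45 min.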

Mus musculus [2] = experiment: Antihyperalgesic activity Swiss albino mouse […] assessed as licking latency time at 30 mg/kg, po after 60 mins by hot plate test (reference value: 17.4 +/- 1.2 secs); type: functional
Method in brief: (§2)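 Hot plate at 52.5 ± 0.1 °C in non-diabetic male Swiss mice. Latency to licking of fore or hind paws was timed before dosing and every 15 min up to 60 min after oral dosing. Mice with pretest latencies below 12 s or above 18 s were excluded. Cut-off was 45 s.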

Mus musculus [3] = experiment: Antihyperalgesic activity against streptozotocin-induced hyperalgesia in Swiss albino mouse […] assessed as licking latency time at 30 mg/kg, po after 30 mins by hot plate test (reference value: 10.6 +/- 0.7 secs); type: functional
Mus musculus [4] = experiment: Antihyperalgesic activity Swiss albino mouse […] assessed as licking latency time at 30 mg/kg, po after 45 mins by hot plate test (reference value: 17.4 +/- 1.2 secs); type: functional; method in brief: as §2
Rattus norvegicus [5] = experiment: Antinociceptive activity in Sprague-Dawley rat mononeuropathy pain model assessed as increase in injured paw pressure at 100 mg/kg, po after 45 mins by paw pressure test relative to non-treated control; type: functional
Method in brief: (§3)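 Chronic constriction injury: loose ligatures placed on the common sciatic nerve under chloral hydrate; contralateral sham dissection. Tested 14 days after surgery. Paw pressure applied at 32 g/s; threshold taken as the force causing the first struggle; cut-off 250 g; pretest outliers (<40 g or >75 g) excluded. Oral dosing in 10 ml/kg; read at 15, 30 and 45 min; compared with a CMC-treated group.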

Rattus norvegicus [6] = experiment: Toxicity in Sprague-Dawley rat mononeuropathy pain model assessed as effect on contralateral paw pressure at 100 mg/kg, po after 15 mins by paw pressure test; type: organism-based; parameters: dose 100 mg/kg, route oral; conditions: in vivo, 0.25 h; method in brief: as §1
Rattus norvegicus [7] = experiment: Toxicity in Sprague-Dawley rat mononeuropathy pain model assessed as effect on contralateral paw pressure at 100 mg/kg, po after 45 mins by paw pressure test; type: organism-based; parameters: dose 100 mg/kg, route oral; conditions: in vivo, 0.75 h; method in brief: as §1
Mus musculus [8] = experiment: Antihyperalgesic activity Swiss albino mouse […] assessed as licking latency time at 30 mg/kg, po after 15 mins by hot plate test (reference value: 17.4 +/- 1.2 secs); type: functional; method in brief: as §2
Mus musculus [9] = experiment: Antihyperalgesic activity against streptozotocin-induced hyperalgesia in Swiss albino mouse […] assessed as licking latency time at 30 mg/kg, po after 45 mins by hot plate test (reference value: 10.6 +/- 0.7 secs); type: functional
Rattus norvegicus [10] = experiment: Antinociceptive activity in Sprague-Dawley rat mononeuropathy pain model assessed as increase in injured paw pressure at 30 mg/kg, po after 30 mins by paw pressure test relative to non-treated control; type: functional; method in brief: as §3
Bos taurus = organism: Bos taurus; experiment: Displacement of [3H]Ro151788 from GABA(A)/BzR in bovine cerebral cortex membrane at 10 uM; type: cell membranes
Method in brief: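 Bovine cerebral cortex membranes in 50 mM Tris-citrate pH 7.4; [3H]flumazenil displacement. Compounds first tested at a fixed 10 µM; Ki determined only when inhibition exceeded 80%, using at least six concentrations. Five experiments run in triplicate; IC50 obtained by iterative curve fitting and converted to Ki with the Cheng–Prusoff equation.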

Mus musculus [11] = experiment: Antihyperalgesic activity against streptozotocin-induced hyperalgesia in Swiss albino mouse […] assessed as licking latency time at 30 mg/kg, po after 60 mins by hot plate test (reference value: 10.6 +/- 0.7 secs); type: functional
Rattus norvegicus [12] = experiment: Toxicity in Sprague-Dawley rat mononeuropathy pain model assessed as effect on contralateral paw pressure at 30 mg/kg, po after 30 mins by paw pressure test; type: organism-based; parameters: dose 30 mg/kg, route oral; conditions: in vivo, 0.5 h; method in brief: as §1
Mus musculus [13] = experiment: Antihyperalgesic activity Swiss albino mouse […] assessed as licking latency time at 30 mg/kg, po after 30 mins by hot plate test (reference value: 17.4 +/- 1.2 secs); type: functional; method in brief: as §2
Rattus norvegicus [14] = experiment: Antinociceptive activity in Sprague-Dawley rat mononeuropathy pain model assessed as increase in injured paw pressure at 100 mg/kg, po after 15 mins by paw pressure test relative to non-treated control; type: functional; method in brief: as §3
Rattus norvegicus [15] = experiment: Toxicity in Sprague-Dawley rat mononeuropathy pain model assessed as effect on contralateral paw pressure at 100 mg/kg, po after 30 mins by paw pressure test; type: organism-based; parameters: dose 100 mg/kg, route oral; conditions: in vivo, 0.5 h; method in brief: as §1
Rattus norvegicus [16] = experiment: Antinociceptive activity in Sprague-Dawley rat mononeuropathy pain model assessed as increase in injured paw pressure at 30 mg/kg, po after 15 mins by paw pressure test relative to non-treated control; type: functional; method in brief: as §3
Rattus norvegicus [17] = experiment: Antinociceptive activity in Sprague-Dawley rat mononeuropathy pain model assessed as increase in injured paw pressure at 30 mg/kg, po after 45 mins by paw pressure test relative to non-treated control; type: functional; method in brief: as §3
Rattus norvegicus [18] = experiment: Toxicity in Sprague-Dawley rat mononeuropathy pain model assessed as effect on contralateral paw pressure at 30 mg/kg, po after 15 mins by paw pressure test; type: organism-based; parameters: dose 30 mg/kg, route oral; conditions: in vivo, 0.25 h; method in brief: as §1
Mus musculus [19] = experiment: Anticonvulsant activity in Swiss albino mouse […] assessed as protection against intraperitoneally administered pentylenetetrazol-induced seizures at 30 mg/kg, po after 30 mins; type: functional
Method in brief: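 Male Swiss albino mice. Compounds given po and PTZ 90 mg/kg injected 30 min later; PTZ was dissolved in 0.9% NaCl saline. Clonic generalized convulsions were recorded over 30 min. Each value is the mean of 10 mice. The methods give the PTZ route as s.c. and the table footnote gives it as ip.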

Mus musculus [20] = experiment: Anxiolytic-like activity in Swiss albino mouse at 30 mg/kg, po after 30 mins by light/dark box test; type: functional, organism-based; parameters: dose 30 mg/kg
Method in brief: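 Male Swiss mice tested in a two-compartment light/dark box. Transfers between compartments and time spent in the lit side recorded. Compound given po 30 min before testing, in 10 ml/kg; flumazenil given i.p. for antagonism; 8 mice per group.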

Mus musculus [21] = experiment: Antihyperalgesic activity against streptozotocin-induced hyperalgesia in Swiss albino mouse […] assessed as licking latency time at 30 mg/kg, po after 15 mins by hot plate test (reference value: 10.6 +/- 0.7 secs); type: functional
Rattus norvegicus [22] = experiment: Antinociceptive activity in Sprague-Dawley rat mononeuropathy pain model assessed as increase in injured paw pressure at 100 mg/kg, po after 30 mins by paw pressure test relative to non-treated control; type: functional; method in brief: as §3
Mus musculus [23] = experiment: Analgesic activity in Swiss albino mouse abdominal constriction model assessed as decrease in number of acetic acid-induced writhing at 30 to 60 mg/kg, po after 30 mins; type: functional, organism-based; conditions: Abdomen
Method in brief: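 Male Swiss albino mice (23–30 g). Compounds given po in 1% CMC vehicle 30 min before the test. Acetic acid 0.6% injected i.p. at 10 ml/kg. Stretching movements were counted for 10 min, starting 5 min after the acetic acid injection. 8–15 mice per group.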

CCCCCOc1ccc2c(c1)n1ncc(I)c1n[n+]2[O-]
Activity (Rattus norvegicus [1]): 63.1 g | Time (Mus musculus [2]): 17.5 s | Time (Mus musculus [3]): 9.8 s | Time (Mus musculus [4]): 17.1 s | Activity (Rattus norvegicus [5]): 33.9 g | Activity (Rattus norvegicus [6]): 57.4 g | Activity (Rattus norvegicus [7]): 60.5 g | Time (Mus musculus [8]): 18.3 s | Time (Mus musculus [9]): 10.4 s | Activity (Rattus norvegicus [10]): 37.5 g | inhibition (Bos taurus): > 80% | Time (Mus musculus [11]): 9.1 s | Activity (Rattus norvegicus [12]): 61.2 g | Time (Mus musculus [13]): 16.7 s | Activity (Rattus norvegicus [14]): 39.2 g | Activity (Rattus norvegicus [15]): 61.3 g | Activity (Rattus norvegicus [16]): 35.6 g | Activity (Rattus norvegicus [17]): 34.2 g | Activity (Rattus norvegicus [18]): 57.3 g | Activity (Mus musculus [19]): 0% | Activity (Mus musculus [20]): Active | Time (Mus musculus [21]): 9.2 s | Activity (Rattus norvegicus [22]): 38.4 g | Activity (Mus musculus [23]): inactive

From ChEMBL document CHEMBL2176871, “Development of ligands at γ-aminobutyrric acid type A (GABAA) receptor subtype as new agents for pain relief” (Bioorg Med Chem, 2011)
